Source: PubChem BioAssay
bIAP act = bovine intestinal alkaline phosphatase activators, primary screen, biochemical, bovine IAP, CDP-star luminescence; AID 1016, 2008; activation factor at 20 µM; purified bovine IAP, 30 min; hits give high values; fold of DMSO-control signal, blank-subtracted; hit rate 0.17% among 200,000; alkaline phosphatase, intestinal [Bos taurus];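 active means activation factor of 2 or more at 20 µM, a signal rise over negative controls twice the positive control's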
bIAP inhibitor = bovine intestinal alkaline phosphatase inhibitors, primary screen, selectivity assay for TNAP inhibitor project, biochemical, bovine IAP, CDP-star luminescence; AID 1019, 2008; purified bovine IAP, 30 min; 190,000 tested, under 10 active; inhibition, % at 20 µM; alkaline phosphatase, intestinal [Bos taurus];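 active means over 50% inhibition of intestinal alkaline phosphatase at 20 µM in the single-dose screen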
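System: Purified bovine intestinal alkaline phosphatase (IAP) enzyme | Input: IAP diluted 1/65,000,000 in the well | Also added: CDP-star chemiluminescent phosphatase substrate, 30 µM final | Dosing: 20 µM single dose | Times: Enzyme reaction for 30 min at room temperature | Detection: Luminescence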
mIAP inh = inhibitors of mouse IAP, primary screen, biochemical, luminescence, uHTS; AID 2806, 2010; hit rate 0.2% among 330,000; purified mouse IAP, CDP-Star luminescence, 30 min; inhibition, % at 10 µM; intestinal alkaline phosphatase [Mus musculus];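 active means inhibition of at least 40% at 10 µM in the primary screen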;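 further: plate controls were DMSO with enzyme for no effect and no enzyme wells for full effect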
hIAP inh = human IAP inhibitors, primary screen, biochemical, luminescence, uHTS; Intestinal-type alkaline phosphatase (Homo sapiens), P09923; purified IAP, CDP-Star luminescence, 30 min; inhibition, % at 10 µM; hit rate 0.12% among 330,000;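 active means inhibition reaching a set limit with compound at 10 µM in the primary screen, cut at about 35% in these data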;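 further: plate controls were DMSO wells with enzyme for no effect and no-enzyme buffer wells for full effect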
Target sequence (P09923 whole entry, looked up): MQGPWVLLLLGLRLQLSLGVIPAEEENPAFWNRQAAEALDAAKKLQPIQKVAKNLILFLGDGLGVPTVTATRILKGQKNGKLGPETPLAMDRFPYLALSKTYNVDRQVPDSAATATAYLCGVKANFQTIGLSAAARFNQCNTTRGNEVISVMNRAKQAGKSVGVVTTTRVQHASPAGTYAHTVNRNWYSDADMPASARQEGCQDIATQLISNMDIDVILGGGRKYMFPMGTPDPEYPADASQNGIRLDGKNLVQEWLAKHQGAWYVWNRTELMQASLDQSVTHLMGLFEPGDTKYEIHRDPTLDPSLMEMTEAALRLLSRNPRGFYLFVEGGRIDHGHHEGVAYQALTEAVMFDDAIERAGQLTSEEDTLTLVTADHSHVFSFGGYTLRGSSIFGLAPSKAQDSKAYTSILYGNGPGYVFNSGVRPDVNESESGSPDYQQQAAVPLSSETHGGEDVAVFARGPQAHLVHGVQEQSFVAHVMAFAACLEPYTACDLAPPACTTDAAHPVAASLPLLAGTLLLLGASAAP
hIAP activ = human IAP activators, primary screen, biochemical, luminescence, uHTS; Intestinal-type alkaline phosphatase (Homo sapiens), P09923; purified human IAP, CDP-Star luminescence, 30 min; hits give high values; 1 = vehicle-only enzyme, 0 = enzyme-free background; activation factor at 10 µM; hit rate 0.16% among 330,000;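 active means activation factor of the enzyme at least 2-fold when tested at 20 µM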
mIAP act = activators of mouse IAP, primary screen, biochemical, luminescence, uHTS; intestinal alkaline phosphatase [Mus musculus]; muIAP, CDP-Star luminescence, 30 min; hits give high values; 1 = vehicle-only enzyme signal, 0 = enzyme-free wells; activation factor at 10 µM; hit rate 0.24% among 330,000; AID 2805, 2010;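 active means activation factor of at least 2 at 20 µM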
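System: mouse IAP enzyme. Reagent: CDP-Star chemiluminescent phosphatase substrate. Benchmarks: DMSO wells, no-enzyme wells. Times: 30 min enzyme-substrate-compound incubation at room temperature. Detection: luminescence from enzymatic CDP-Star hydrolysis. Doses: test compounds delivered from DMSO solution.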
Active calls of the source: *; i = inactive; . = no result shown. Compounds with a hit are over-represented: about 0.72% of the library has one in this group of screens.

SMILES | bIAP act | bIAP inhibitor | mIAP inh | hIAP inh | hIAP activ | mIAP act
O=C1OCCC1(c1ccccc1)c1ccccc1 | . | . | 5.2 | 14.7 | 0.853 | 0.948
CCc1nnc(NC(=O)c2ccc3ccccc3n2)s1 | 1.5 | -45.0 | 25.1 | -53.4 | 1.53 | 0.749
CCCCc1c(O)nc(SCC(=O)NC(C)(C)C)n(-c2ccccc2C)c1=O | 1 | 3.2 | 41.7* | -6.0 | 1.06 | 0.583
COc1ccc(NC(=O)c2csc(Cc3ccccc3)n2)cc1 | 0.4 | . | 7.1 | 13.1 | 0.868 | 0.929
CCn1nc(C)c(/C=N/NC(=O)c2ccc3c(c2)c(C)c(C)n3Cc2ccccc2)c1C | 7* | i | -326.2 | 16.0 | 0.84 | 4.26*
CCOC(=O)c1cccc(NC(=O)Nc2ccc(OCC)cc2)c1 | 0.9 | 7.9 | -191.3 | -8.5 | 1.08 | 2.91*
O=S(=O)(c1ccc(NC(=S)Nc2ccccc2)cc1)N1CCOCC1 | 1 | 1.7 | -1.2 | -6.1 | 1.06 | 1.01
CCCCCN(C(=O)CCC(=O)OCc1cccc(C(F)(F)F)c1)c1c(N)n(CCCC)c(=O)[nH]c1=O | . | . | -4.9 | -49.3 | 1.49 | 1.05
O=C(CN1CCCc2ccccc21)Nc1cc(S(=O)(=O)N2CCCC2)ccc1Cl | . | . | 2.4 | 10.2 | 0.898 | 0.976
Cc1ccccc1-c1cc(C(=O)NCc2ccc3c(c2)OCO3)nn1CC1CC(c2cccc([N+](=O)[O-])c2)=NO1 (stereo unspecified) | . | . | 3.5 | 4.4 | 0.956 | 0.965
Cc1ccc(OC(F)F)c(NC(=O)Nc2cccc(C(F)(F)F)c2)c1 | 0.7 | 27.7 | -105.9 | -2.5 | 1.02 | 2.06*
C[C@H](CO)N1C[C@H](C)[C@@H](CN(C)C(=O)Nc2ccc(C(F)(F)F)cc2)Oc2ccc(NC(=O)Nc3ccc4c(c3)OCO4)cc2C1=O | . | . | -138.5 | 7.1 | 0.929 | 2.38*
CSc1ccccc1NC(=O)Nc1ccc(F)c(Cl)c1 | 1 | 0.9 | -127.6 | 19.5 | 0.805 | 2.28*
O=C(NCCc1cccc(Cl)c1)c1cc2ccccc2oc1=O | . | . | 40.9* | -2.8 | 1.03 | 0.591
CCOP(=O)(OCC)C(NC(=O)Nc1ccc(Cl)c(Cl)c1)c1ccccc1 (stereo unspecified) | 0.9 | 6.4 | -402.3 | 4.0 | 0.96 | 5.02*
COc1ccc(NC(=O)NC23CC4(C)CC(C)(CC(C)(C4)C2)C3)cc1OC | 0.9 | 8.5 | -293.5 | 13.1 | 0.869 | 3.94*
CC(=O)Nc1cccc(NC(=O)Nc2ccc(C)c(Cl)c2)c1 | 1 | -2.3 | -110.8 | -17.7 | 1.18 | 2.11*
CC1CCCC(NC(=S)Nc2cccc(S(=O)(=O)N(C)C)c2)C1C (stereo unspecified) | 1 | 4.3 | -392.3 | -23.4 | 1.23 | 4.92*
Cc1ccccc1C(=O)NC(CC(C)C)C(=O)OCC(=O)c1c(N)n(C)c(=O)n(C)c1=O (stereo unspecified) | 2.1* | -105.4 | -3.8 | -7.4 | 1.07 | 1.04
Cc1ccc2nc(C3CCN(CC(=O)Nc4ccc5c(c4)OCCO5)CC3)[nH]c2c1 | 2.1* | -113.4 | -10.3 | 11.1 | 0.889 | 1.1
Fc1ccccc1CNC(=S)Nc1cccc(C(F)(F)F)c1 | 0.9 | 10.9 | -166.7 | 22.5 | 0.775 | 2.67*
C/C(=N\Nc1nccnc1Cl)c1ccc(O)c(C)c1 | . | . | 0.7 | -25.7 | 1.26 | 0.993
C[C@H](CO)N1C[C@H](C)[C@@H](CN(C)S(C)(=O)=O)Oc2c(NC(=O)C3CC3)cccc2C1=O | . | . | 6.4 | -1.1 | 1.01 | 0.936
CCn1cc(C(=O)NCC(OC)OC)c(=O)c2cc(S(=O)(=O)N3CCC(C)CC3)ccc21 | . | . | -0.9 | -43.5 | 1.44 | 1.01
CCC(C)(C)NC(=O)C(c1ccccc1F)N(C(=O)c1ccn[nH]1)c1ccccc1 (stereo unspecified) | 0.9 | 12.9 | -28.8 | -20.3 | 1.2 | 1.29
SMILES | bIAP act | bIAP inhibitor | mIAP inh | hIAP inh | hIAP activ | mIAP act
Cc1cc(N(C)C)ccc1N=Nc1ccc2ncccc2c1 | . | . | 17.6 | 40.4* | 0.596 | 0.824
Cc1nc2c3ccccc3nc(NNC(=O)CCC(=O)N3CCN(c4ccccc4F)CC3)n2n1 | . | . | 6.9 | -97.0 | 1.97 | 0.931
CC(C)(C)c1ccc(OCC(=O)Nc2ccc(-c3nc4cccnc4o3)cc2)cc1 | 2* | -95.1 | 11.4 | 12.8 | 0.872 | 0.886
CCn1c(SCc2nc3ccccc3[nH]2)nnc1-c1ccccc1OC | 2.3* | -133.3 | 1.6 | 13.1 | 0.869 | 0.984
O=C(Nc1ccc(F)cc1)Nc1ccccc1N1CCCCC1 | . | . | -161.1 | -11.4 | 1.11 | 2.61*
Cc1cc(C)c2cc(C(=O)N3CCN(c4ncccc4C(F)(F)F)CC3)[nH]c2c1 | . | . | 11.1 | 6.2 | 0.938 | 0.889
COc1ccc(NC(=O)NC2CCCc3ccccc32)c(OC)c1 (stereo unspecified) | . | . | -12.9 | -3.5 | 1.03 | 1.13
Fc1cc(NC(=S)NCc2ccc(CNC(=S)Nc3ccc(Cl)c(F)c3)cc2)ccc1Cl | . | . | -111.5 | -14.8 | 1.15 | 2.12*
O=C(OCC(=O)N1CCCCC1)c1ccc2c(c1)C(=O)N(Cc1ccco1)C2=O | . | . | 7.8 | 9.6 | 0.904 | 0.922
Fc1c(F)c(F)c(N/N=C/c2c[nH]c3ccccc23)c(F)c1F | 2.7* | -169.1 | 6.4 | -12.1 | 1.12 | 0.936
c1ccc(Cn2nnnc2CN2CCN(Cc3ccc4c(c3)OCO4)CC2)cc1 | 1 | 1.9 | -2.0 | -1.9 | 1.02 | 1.02
OCc1nc2ccccc2n1CCCOc1ccc(Br)cc1 | 2.9* | -193.5 | 3.8 | -32.4 | 1.32 | 0.962
Cc1ccc(S(=O)(=O)N2CCC(C(=O)Nc3ccc(S(=O)(=O)N4CCCC4)cc3)CC2)cc1 | . | . | -67.1 | -5.0 | 1.05 | 1.67
Fc1ccc(CNC(=S)NCc2ccc(F)cc2)cc1 | . | . | -47.8 | -3.3 | 1.03 | 1.48
O=C(c1ccc(-n2cncn2)c([N+](=O)[O-])c1)N1CCN(S(=O)(=O)c2cccc(F)c2)CC1 | . | . | 1.3 | -2.6 | 1.03 | 0.987
COc1ccc(NC(=O)CSc2nnc(-c3ccco3)c(-c3ccco3)n2)cc1OC | . | . | 18.4 | 1.1 | 0.989 | 0.816
